{"data": "Published values pooled from the literature", "note": "Lines come from different studies, so protocols differ. pIC50: −log10 of the molar value."}
{"Compound": "O=C(NCc1ccc(F)cc1)c1cn(Cc2ccc(C(F)(F)F)cc2)c2ccc(Oc3ccccc3)cc2c1=O", "target or system": "MCF7", "test": "cell growth or viability, MTT", "endpoint": "pIC50", "result": "> 4.92"}
{"Compound": "CCCCCCN(CC1COC2(CCN(C(=O)C3(c4ccccc4)CCCC3)CC2)O1)S(=O)(=O)N(C)Cc1ccccc1 (centres unmarked)", "target or system": "Chikungunya virus", "test": "viral replication, inhibitor", "setting": "40 µM", "endpoint": "inhibition", "result": "70%"}
{"Compound": "O=C(NCc1ccc(F)cc1)c1cn(Cc2ccc(F)cc2)c2ccc(Oc3ccccc3)cc2c1=O", "target or system": "MCF7", "test": "cell growth or viability, MTT", "endpoint": "pIC50", "result": "≤ 3.70"}
{"Compound": "CC(C)C[C@@H](NC(=O)[C@H](C)NC(=O)CNC(=O)[C@@H](NC=O)C(C)C)C(=O)N[C@@H](C)C(=O)N[C@@H](C(=O)N[C@H](C(=O)N[C@@H](C(=O)N[C@@H](Cc1c[nH]c2ccccc12)C(=O)N[C@H](CC(C)C)C(=O)N[C@@H](Cc1ccc2[nH]ccc2c1)C(=O)N[C@H](CC(C)C)C(=O)N[C@@H](Cc1c[nH]c2ccccc12)C(=O)N[C@H](CC(C)C)C(=O)N[C@@H](Cc1c[nH]c2ccccc12)C(=O)NCCO)C(C)C)C(C)C)C(C)C", "target or system": "MCF7", "test": "cell growth or viability, SRB", "setting": "48 h", "endpoint": "GI50", "result": "106 nM"}
{"Compound": "CC[C@H](C)C[C@H](C)CCCCCCCCC(=O)N[C@H]1C[C@@H](O)[C@@H](NCCN)NC(=O)[C@@H]2[C@@H](O)CCN2C(=O)[C@H]([C@H](O)CCN)NC(=O)[C@H]([C@H](O)[C@@H](O)c2ccc(O)cc2)NC(=O)[C@@H]2C[C@@H](O)CN2C(=O)[C@H]([C@@H](C)O)NC1=O", "target or system": "Candidozyma auris", "test": "microbial growth, broth dilution", "setting": "48 h", "endpoint": "MIC", "result": "2 µg/mL"}
{"Compound": "COc1ccc(C=Nc2ccc(SCc3cc(=O)c(O)co3)cc2)cc1", "test": "DPPH scavenging, absorbance", "setting": "30 min", "endpoint": "pIC50", "result": 4.81}
{"Compound": "CC(Oc1ccc(O)cc1)(P(=O)(O)O)P(=O)(O)O", "target or system": "Chikungunya virus", "test": "viral replication", "system": "Vero", "endpoint": "pIC50", "result": 3.26}
{"Compound": "O=C(NCc1ccccc1)c1cn(Cc2ccc(C(F)(F)F)cc2)c2ccc(Oc3ccccc3)cc2c1=O", "target or system": "MCF7", "test": "cell growth or viability, MTT", "setting": "48 h", "endpoint": "pIC50", "result": 5.19}
{"Compound": "CC(C)C[C@@H](NC(=O)[C@H](C)NC(=O)CNC(=O)[C@@H](NC=O)C(C)C)C(=O)N[C@@H](C)C(=O)N[C@@H](C(=O)N[C@H](C(=O)N[C@@H](C(=O)N[C@@H](Cc1c[nH]c2ccccc12)C(=O)N[C@H](CC(C)C)C(=O)N[C@@H](Cc1cc2ccccc2[nH]1)C(=O)N[C@H](CC(C)C)C(=O)N[C@@H](Cc1c[nH]c2ccccc12)C(=O)N[C@H](CC(C)C)C(=O)N[C@@H](Cc1c[nH]c2ccccc12)C(=O)NCCO)C(C)C)C(C)C)C(C)C", "target or system": "MCF7", "test": "cell growth or viability, SRB", "setting": "48 h", "endpoint": "GI50", "result": "23.3 nM"}
{"Compound": "COc1cccc(C=Nc2ccc(SCc3cc(=O)c(O)co3)cc2)c1", "test": "DPPH scavenging, absorbance", "setting": "30 min", "endpoint": "pIC50", "result": 4.93}
{"Compound": "O=C(NCc1ccc(Cl)cc1)c1cn(Cc2ccc(Cl)cc2)c2ccc(Oc3ccccc3)cc2c1=O", "target or system": "MCF7", "test": "cell growth or viability, MTT", "setting": "48 h", "endpoint": "pIC50", "result": 3.77}
{"Compound": "O=c1cc(CSc2ccc(N=Cc3ccc([N+](=O)[O-])cc3)cc2)occ1O", "test": "DPPH scavenging, absorbance", "setting": "30 min", "endpoint": "pIC50", "result": 4.54}
{"Compound": "O=C(Nc1ccc(Cl)cc1)Nc1cccc(-c2cn(Cc3ccc(Br)cc3)nn2)c1", "target or system": "MCF7", "test": "cell growth or viability, CCK-8", "setting": "50 µM, 48 h", "endpoint": "viability", "result": "96.5%"}
{"Compound": "O=c1cc(CSc2ccc(N=Cc3ccccc3C(F)(F)F)cc2)occ1O", "test": "DPPH scavenging, absorbance", "setting": "30 min", "endpoint": "pIC50", "result": 4.44}
{"Compound": "CC(C)(C(=O)N1CCC2(CC1)OCC(CN1CCCCS1(=O)=O)O2)c1ccccc1 (centres unmarked)", "target or system": "Chikungunya virus", "test": "viral replication, inhibitor", "setting": "40 µM", "endpoint": "inhibition", "result": "< 50%"}
{"Compound": "Cc1cccc(C=Nc2ccc(SCc3cc(=O)c(O)co3)cc2)c1", "test": "DPPH scavenging, absorbance", "setting": "30 min", "endpoint": "pIC50", "result": 4.57}
{"Compound": "S=c1[nH]nc(NCNc2n[nH]c(=S)s2)s1", "target or system": "Xanthomonas oryzae", "test": "microbial growth", "endpoint": "EC50", "result": "16 µg/mL"}
